Source: PubChem BioAssay
ARNT-TACC3 inh = ARNT/TACC3 interaction disruption; Q9Y6A5; AlphaScreen His-ARNT PAS-B/GST-TACC3 binding, luminescence; TACC3 fragment carries E629A point mutation; inhibition, % at 9.99 µM; 0.66% of 390,000 active; AID 623870;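 active = mean inhibition of replicates at least 50% and at least half of replicates each reaching 50%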;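 note: 0% = complete ARNT plus TACC3 wells and 100% = ARNT alone without TACC3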
SUMO Mot1 rescue = blocks SUMOylation pathway, rescuing yeast Mot1-301 growth. S. cerevisiae Mot1-301 growth rescue, ATP luminescence, 38.5C; percent above DMSO median, 100 means doubled. growth rescue, % at 18.8 µM. 1% of 320,000 active. AID 2716;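 active = every valid replicate shows activation above 250% relative to neutral control wells; inactive = the rest, any valid replicate at or below 250%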;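 note: OY570 slx delta 5 strain wells were the positive control but not used for scaling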
cardiac RTF act = increases calcium sensitivity of human cardiac regulated thin filaments | IANBD-labeled TnC RTF fluorescence at EC20 calcium; 0% EC20 calcium, 100% full calcium | P19429+P45379 | activation, % at 7.2 µM | 0.24% of 340,000 active;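 active = activation above the mean over all tested compounds plus 3 SD, cut at about 30% in these data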;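 note: rise in fluorescence read as greater calcium sensitivity of cardiac thin filaments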
Cardiac RTF inh = cardiac RTF calcium desensitization; P19429+P45379; IANBD-labeled cardiac RTF, Ca2+ fluorescence; inhibition, % at 7.15 µM; 0.12% of 340,000 active;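 active = inhibition above the mean inhibition of all tested compounds plus 3 SD, cut at about 17% in these data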;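 note: assay run at fixed EC70 calcium of 1.6 mM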
UCH37 DUB inh = blocks the human deubiquitinase UCH37; purified proteasome/UCH37, Ub-AMC cleavage fluorescence; inhibition, % (test concentration not listed); 0.33% of 330,000 active; AID 588478;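 active = mean inhibition over replicate wells above about 20%, limit read from the data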;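 note: 0% = compound-free wells with enzyme and 100% = wells lacking proteasome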
Target sequence (Q9Y5K5 whole entry, looked up): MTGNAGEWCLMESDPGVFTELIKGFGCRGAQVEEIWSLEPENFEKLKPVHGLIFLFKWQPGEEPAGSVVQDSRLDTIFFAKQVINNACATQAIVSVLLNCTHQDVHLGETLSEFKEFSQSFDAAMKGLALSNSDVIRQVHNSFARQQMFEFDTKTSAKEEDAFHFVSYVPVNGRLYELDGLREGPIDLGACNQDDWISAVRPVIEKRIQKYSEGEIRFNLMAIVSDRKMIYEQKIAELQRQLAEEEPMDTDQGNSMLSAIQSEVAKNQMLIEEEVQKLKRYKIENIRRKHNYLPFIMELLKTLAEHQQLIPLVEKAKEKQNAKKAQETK
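Reagent: Ub-AMC substrate; assay system: Proteasome-associated human UCH37 deubiquitinase; controls: no-proteasome and no-compound wells; read-out: % inhibition of Ub-AMC cleavage fluorescence; timing: 30 min preincubation with enzyme, 25 min cleavage at room temperature; signal: AMC fluorescence from Ub-AMC cleavage, excitation 355 nm, emission 460 nm; buffer or medium: Tris-HCl pH 7.4 plus ovalbumin, ATP-MgCl2, DTT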
Efflux pump mplx = inhibitors of Candida antifungal efflux pumps expressed in yeast | 0.44% of 330,000 active | S. cerevisiae Candida pump triplex, Nile Red efflux | inhibition, % at 10 µM;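 active = plate passing quality check with inhibition over a set limit, or well fluorescence over plate mean plus 4 SD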;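 note: Nile Red retained in pooled yeast measured as flow cytometry median fluorescence; 0% = buffer negative control and 100% = Enniatin B positive control; higher means more Nile Red kept so more efflux inhibition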
Mot1 SUMO dose = SUMO pathway inhibitors in yeast Mot1-301 growth. growth activity, percent, % at 42 µM. 2,300 tested, under 10 active. shares compounds with SUMO Mot1 rescue. S. cerevisiae Mot1-301 galactose growth, ATP luminescence, 24 h; -100 = growth of slx-deleted rescue strain;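 active = Signal drops as the depositor expects, and the fitted half-maximal dose is no more than ten times the top valid tested dose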;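 note: more negative values mean stronger growth rescue toward the control strain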
Starred values were filed as active, the others as inactive; [ ] = dose if it differs, or a comment. A selection: hits, their analogues and other compounds. The true share with any hit is near 2.1%.

Screening CCc1ccc(NC(=O)C(=O)NN=C(C)CC(=O)NCc2ccc(Cl)cc2)cc1 returned UCH37 DUB inh 1.
O=C(O)c1ccc(NN=Cc2ccc(F)c(F)c2)cc1 was read as UCH37 DUB inh 20.
Screening N#Cc1ccc2[nH]c(CO)c(-c3ccccc3)c2c1 returned ARNT-TACC3 inh 3, SUMO Mot1 rescue active, cardiac RTF act -5, Cardiac RTF inh 8, Efflux pump mplx 0 and Mot1 SUMO dose -1.
COc1ccc(NC(=O)Cn2nnc(C(=O)Nc3ccc(F)c(Cl)c3)c2N)cc1 was read as ARNT-TACC3 inh -6, SUMO Mot1 rescue 477*, cardiac RTF act 3, Cardiac RTF inh -4, UCH37 DUB inh 4, Efflux pump mplx 0 and Mot1 SUMO dose 0.
For Cc1ccc(Oc2ccc(OCC(=O)Nc3ccncc3)cc2)cc1 the results were SUMO Mot1 rescue 378*, Efflux pump mplx 0 and Mot1 SUMO dose 0.
For CCCNCc1cc(OCC)c(OCC(N)=O)cc1Br the results were ARNT-TACC3 inh -5, SUMO Mot1 rescue 766*, cardiac RTF act 3, Cardiac RTF inh 2, UCH37 DUB inh 2, Efflux pump mplx 0 and Mot1 SUMO dose 0.
Screening Cc1ccc(Oc2ccc(C=NO)cn2)cc1 returned UCH37 DUB inh 6.
Screening COc1cc(OC)cc(OC(=O)c2ccc3c(=O)n4c(nc3c2)CCC4)c1 returned ARNT-TACC3 inh 1, SUMO Mot1 rescue 359*, cardiac RTF act 0, Cardiac RTF inh -10, UCH37 DUB inh 1, Efflux pump mplx 0 and Mot1 SUMO dose 0.
Screening O=C1c2ccccc2C(=O)N1CCCCSc1nc2ccccc2c(=O)n1CCCN1CCOCC1 returned SUMO Mot1 rescue active, cardiac RTF act 0, Cardiac RTF inh -4, UCH37 DUB inh 3, Efflux pump mplx 0 and Mot1 SUMO dose 0.
CC(=O)c1sc(NN=Cc2ccccc2O)nc1C was read as UCH37 DUB inh -3.
For CC(=NNC(=O)CN1CCN(S(=O)(=O)c2ccc(Br)cc2)CC1)c1ccncc1 the results were UCH37 DUB inh 2.
Screening CCOC(=O)c1ccc(CNC(=O)C2CCCCC2C(=O)OCC(F)(F)F)o1 (stereo not drawn) returned SUMO Mot1 rescue active, cardiac RTF act -1, Cardiac RTF inh 1, Efflux pump mplx 0 and Mot1 SUMO dose 0.
COc1ccc(NC(=O)c2cc(S(=O)(=O)Nc3ccc(OC)cc3)cs2)cc1 was read as ARNT-TACC3 inh 1, SUMO Mot1 rescue 527*, cardiac RTF act -4, Cardiac RTF inh 8, UCH37 DUB inh 4, Efflux pump mplx 0 and Mot1 SUMO dose 0.
Screening CCNC(=O)ON=C1CCCCC1c1ccc([N+](=O)[O-])cc1[N+](=O)[O-] (stereo not drawn) returned UCH37 DUB inh 8.
Screening CSc1ccccc1NC(=O)CSc1nnnn1-c1ccccc1SC returned ARNT-TACC3 inh -6, SUMO Mot1 rescue -10, cardiac RTF act 4, Cardiac RTF inh -15, UCH37 DUB inh -1 and Efflux pump mplx 0.
`CC(C)(C)C(=O)Nc1ccc(C(=O)NCc2cccnc2)cc1` gave ARNT-TACC3 inh 0, SUMO Mot1 rescue 430*, cardiac RTF act 7, Cardiac RTF inh -5, UCH37 DUB inh -3, Efflux pump mplx 0 and Mot1 SUMO dose 0.
`CCCOc1cc(N)ccc1C(=O)OCCN(CC)CC` gave ARNT-TACC3 inh 5, SUMO Mot1 rescue -3, cardiac RTF act 5, Cardiac RTF inh 12, UCH37 DUB inh 1 and Efflux pump mplx 0.
Screening O=S(=O)(O)c1ccc(N=NNc2ccc(Br)cc2)cc1 returned ARNT-TACC3 inh 4, SUMO Mot1 rescue 539*, cardiac RTF act 1, Cardiac RTF inh 0, UCH37 DUB inh 20, Efflux pump mplx 0 and Mot1 SUMO dose 0.
For COC(=O)c1[nH]c2ccccc2c1NC(=O)Oc1ccccc1 the results were ARNT-TACC3 inh -4, SUMO Mot1 rescue 72, cardiac RTF act 0, Cardiac RTF inh -8, UCH37 DUB inh -20 and Efflux pump mplx 0.
Cc1ccc2sc(N(CCCN(C)C)C(=O)c3nc4ccccc4s3)nc2c1C was read as ARNT-TACC3 inh 0, SUMO Mot1 rescue 496, cardiac RTF act 4, Cardiac RTF inh -4, UCH37 DUB inh -92 and Efflux pump mplx 0.
For O=C1CCCN1CCC1CCN(C2CC(=O)N(c3ccc(Cl)cc3)C2=O)CC1 (stereo not drawn) the results were ARNT-TACC3 inh -2, SUMO Mot1 rescue 503*, cardiac RTF act 5, Cardiac RTF inh 4, UCH37 DUB inh 3, Efflux pump mplx 0 and Mot1 SUMO dose -2.
For CC(Oc1ccc2ccc(=O)oc2c1)C(=O)NCC1CCC(C(=O)O)CC1 (stereo not drawn) the results were ARNT-TACC3 inh -7, SUMO Mot1 rescue -8, cardiac RTF act 4, Cardiac RTF inh 2, UCH37 DUB inh -15 and Efflux pump mplx 0.
For CC(=O)N1N=C(N)SC12CCCC2 the results were ARNT-TACC3 inh 3, SUMO Mot1 rescue active, cardiac RTF act 2, Cardiac RTF inh -2, UCH37 DUB inh 1, Efflux pump mplx 0 and Mot1 SUMO dose 0.
`Cc1nc2nc[nH]n2c(=O)c1NS(=O)(=O)c1ccc([N+](=O)[O-])cc1` gave ARNT-TACC3 inh -10, SUMO Mot1 rescue 487*, cardiac RTF act -3, Cardiac RTF inh -13, UCH37 DUB inh 5, Efflux pump mplx 0 and Mot1 SUMO dose 0.
Screening Cc1cccc(N2C(=O)CC(Cn3nc(C)cc3C)C2=O)c1 (stereo not drawn) returned ARNT-TACC3 inh -1, SUMO Mot1 rescue -4, cardiac RTF act 4, Cardiac RTF inh 1, UCH37 DUB inh 5 and Efflux pump mplx 0.
Screening S=c1[nH]c(-c2ccccc2)cn1N=Cc1ccccc1Br returned UCH37 DUB inh 2.
COc1ccc(OC)c(C=Nn2c(COc3ccccc3)n[nH]c2=S)c1 was read as UCH37 DUB inh -25.
`COC(=O)CN1C(=O)c2cccc3cccc1c23` gave ARNT-TACC3 inh -6, SUMO Mot1 rescue 798*, cardiac RTF act 2, Cardiac RTF inh -5, UCH37 DUB inh -50, Efflux pump mplx 0 and Mot1 SUMO dose -1.
Screening COc1ccc(N2C(=O)c3cccc4cccc(c34)C2=O)cc1 returned ARNT-TACC3 inh -4, SUMO Mot1 rescue -14, cardiac RTF act 1, Cardiac RTF inh -6, UCH37 DUB inh -1 and Efflux pump mplx 0.
